Data set [1] in a line: EV-201 clinical PK of ADC, TAb and free MMAE after enfortumab vedotin 1.25 mg/kg. Type of data set: in vivo, human. As to conditions: for AUCd0–14: cycle 1, dose 3, day 15, geometric mean (%CV).
A short description of data set [2]: Population PK analysis of five clinical studies. Type of data set: in vivo, human. The conditions noted are these: enfortumab vedotin 0.5–1.25 mg/kg.
The subject of data set [3] is Nectin-4–expressing malignant solid tumors. Put plainly: AGS-22M6E-11-1 phase I study. Type of data set: in vivo, human. The conditions noted are these: for median t½: observed concentrations. The method in brief: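 First-in-human study in which patients received an intravenous infusion every 3 weeks at 0.6 or 1.2 mg/kg. ADC is measured as antibody carrying any amount of conjugated MMAE. Median half-life is derived from observed ADC concentrations at each dose level. Safety, tolerability and clinical response are assessed per dose cohort.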

A short description of data set [4]: Adverse events in pooled enfortumab vedotin 1.25 mg/kg safety group. As to conditions: for patients with grade 3 or higher TRAEs / patients with serious TRAEs: 1.25 mg/kg safety analysis group; for patients with TRAE grade 3 or higher / patients with serious TRAE: 1.25 mg/kg. In kind it is in vivo, human. In outline: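 Pooled integrated safety dataset (N = 680) from the clinical development program. Patients received monotherapy at 1.25 mg/kg (maximum 125 mg) as a 30-min IV infusion on days 1, 8 and 15 of each 28-day cycle until progression or unacceptable toxicity. Treatment-emergent and treatment-related AEs, including serious events, were tabulated by subgroups of concomitant inhibitor use.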

Data set [5] is described as follows: Population PK: model-predicted exposures by race/ethnicity. Type of data set: in vivo, human. As to conditions: for difference in exposure, lower in Asian patients: cycle 1 AUC0–28d and Cmax, Asian vs non-Asian; for geometric least square mean ratios of Cmax, AUC0–28d and Ctrough lower in Japanese than non-Japanese patients: population PK model-simulated.
For data set [6], the system named is mUC and other Nectin-4–expressing malignant solid tumors. The experiment in a line: EV-101 phase I dose-escalation. Type of data set: in vivo, human.
In data set [7] the test system is locally advanced or metastatic urothelial carcinoma. Put plainly: EV-301 phase III: exposure–response for overall survival. The conditions noted are these: enfortumab vedotin range across ADC Cavg quartiles. In kind it is in vivo, human.
Data set [8] has the same test system. Put plainly: EV-201. In kind it is in vivo, human. As to conditions: upper three ADC Cavg exposure quartiles.
In data set [9] the test system is QTcF interval. The conditions noted are these: cited from earlier work; for Cmax geometric mean: EV-102, after third dose, cycle 1 day 15, 1.25 mg/kg.
Data set [10] relates to plasma proteins. Put plainly: MMAE protein binding in human plasma. In kind it is in vitro ADME. As to conditions: used for unbound Cmax.
Data set [11] is described as follows: Population PK: effect of mild hepatic impairment on model-predicted exposures. In kind it is in vivo, human. As to conditions: mild hepatic impairment compared with normal hepatic function.
For data set [12], the system named is QTcF interval. The experiment in a line: EV-102 concentration–QTcF analysis. Type of data set: in vivo, human. As to conditions: patients, third dose of enfortumab vedotin 1.25 mg/kg.
For data set [13], the target named is human ether-a-go-go–related (hERG) channel (Homo sapiens, UniProt Q12809). Put plainly: hERG channel inhibition, whole-cell voltage clamp. Type of data set: cell-based. In outline: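 In vitro hERG current by conventional whole-cell voltage clamp, with MMAE (free payload) tested at concentrations up to 100 μM. Half-maximal inhibitory concentration is estimated from the concentration–inhibition data. The comparator is the mean estimated maximum unbound plasma MMAE concentration in patients after a third 1.25 mg/kg dose, using an unbound fraction of 0.32.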
Chain of human ether-a-go-go–related (hERG) channel (Q12809 whole entry): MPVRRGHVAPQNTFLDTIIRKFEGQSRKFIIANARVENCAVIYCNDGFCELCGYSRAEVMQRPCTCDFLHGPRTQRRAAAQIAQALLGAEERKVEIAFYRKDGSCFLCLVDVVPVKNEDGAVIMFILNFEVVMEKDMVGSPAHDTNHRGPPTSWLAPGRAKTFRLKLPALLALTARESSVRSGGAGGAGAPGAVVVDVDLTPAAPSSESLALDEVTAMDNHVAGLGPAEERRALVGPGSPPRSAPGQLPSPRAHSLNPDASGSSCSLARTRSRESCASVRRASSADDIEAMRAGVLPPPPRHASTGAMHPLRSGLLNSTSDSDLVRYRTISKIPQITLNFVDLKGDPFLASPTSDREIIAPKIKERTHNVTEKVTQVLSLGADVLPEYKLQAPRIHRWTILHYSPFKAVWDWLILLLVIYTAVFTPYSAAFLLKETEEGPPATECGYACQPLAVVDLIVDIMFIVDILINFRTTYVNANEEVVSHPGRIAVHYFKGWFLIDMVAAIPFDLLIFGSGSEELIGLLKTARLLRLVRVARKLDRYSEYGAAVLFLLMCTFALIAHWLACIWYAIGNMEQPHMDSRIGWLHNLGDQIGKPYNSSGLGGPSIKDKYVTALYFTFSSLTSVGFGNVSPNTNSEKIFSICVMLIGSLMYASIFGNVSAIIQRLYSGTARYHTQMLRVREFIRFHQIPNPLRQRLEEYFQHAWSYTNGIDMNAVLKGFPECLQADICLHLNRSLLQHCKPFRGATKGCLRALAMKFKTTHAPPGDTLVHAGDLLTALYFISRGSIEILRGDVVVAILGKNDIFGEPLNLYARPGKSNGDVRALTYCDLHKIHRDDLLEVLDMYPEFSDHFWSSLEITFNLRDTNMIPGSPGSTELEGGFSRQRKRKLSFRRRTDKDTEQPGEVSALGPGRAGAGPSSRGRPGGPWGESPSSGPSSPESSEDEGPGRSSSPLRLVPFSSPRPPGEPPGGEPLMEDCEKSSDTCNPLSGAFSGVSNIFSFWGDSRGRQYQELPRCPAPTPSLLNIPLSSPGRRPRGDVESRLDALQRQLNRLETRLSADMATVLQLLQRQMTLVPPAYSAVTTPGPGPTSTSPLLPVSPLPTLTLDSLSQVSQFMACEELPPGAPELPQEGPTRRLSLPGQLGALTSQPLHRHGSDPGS

The subject of data set [14] is plasma proteins. As to conditions: 3H-MMAE, human plasma; cited from earlier work.
The next data set concerns P-glycoprotein (P-gp). The conditions noted are these: in vitro, cited from earlier work.
In a further data set the test system is BCRP. As to conditions: in vitro; cited from earlier work.
The next data set has as its system MRP2. As to conditions: in vitro, cited from earlier work.
Another data set has as its system OATP1B1. As to conditions: in vitro, cited from earlier work.
The test system of the next data set is OATP1B3. As to conditions: in vitro, cited from earlier work.
The next data set concerns OCT2. As to conditions: in vitro, cited from earlier work.
The next data set concerns OAT1. The conditions noted are these: in vitro, cited from earlier work.
The subject of the next data set is OAT3. As to conditions: in vitro, cited from earlier work.
A further data set relates to BSEP. As to conditions: in vitro, clinically relevant concentrations; cited from earlier work.
The subject of a further data set is OCT1. The conditions noted are these: in vitro, clinically relevant concentrations; cited from earlier work.
Data set [15] concerns cytochrome P450 (CYP) 3A4. As to conditions: background statement, no reference given; cited from earlier work.
The conditions of data set [16]: MMAE given as brentuximab vedotin; cited from earlier work.
The test system of the next data set is CYP3A. As to conditions: when administered as part of an ADC; cited from earlier work.
[17] abbreviates: clinically relevant concentrations.

“And” between values parts separate entries of the source, which are not always exact repeats. Equal entries are not always repeated. Square brackets hold non-standard residues; d marks the D form. Peptide text beside a SMILES is read from it. * marks the point of attachment. Dolaproine = CO[C@@H]([C@@H]1CCCN1)[C@@H](C)C(=O)O; Dil = CC[C@H](C)[C@H](NC)[C@@H](CC(=O)O)OC; X1 = C[C@@H](N*)[C@@H](O)c1ccccc1; NMeV = CN[C@H](C(=O)O)C(C)C Some results are limits rather than exact numbers.

On to “TAb: analyte: fully conjugated, partially conjugated, and unconjugated antibody after enfortumab vedotin administration”, for which the “geometric mean ratio (GMR) of accumulation” value in [1] (after repeat enfortumab vedotin dosing) was 1.1. Besides, in data set [1], the “AUCd0–14” value is 98.1 µg·days/mL. In addition, in data set [1] (end of cycle 1), the “average Ctrough, TAb relative to ADC” value was “approximately 5.5 fold”.
Consider “Enfortumab vedotin: fully human anti–Nectin-4 IgG1 kappa monoclonal antibody conjugated to MMAE via a protease-cleavable maleimidocaproyl valine–citrulline linker”, for which the “AUCd0–14” value in [1] (listed as ADC) turned out to be 34.7 µg·days/mL. The mean clearance in data set [2] came to 0.11 L/h. Besides, the clinical response entry in data set [3] (0.6 mg/kg and 1.2 mg/kg every 3 weeks) was “clinical response was not observed”. The results for the “median t½” value in data set [3] (1.2 mg/kg intravenous dose) and in data set [3] (0.6-mg/kg dose) were 57.4 h and 39.6 h, respectively. In addition, the “patients with grade 3 or higher TRAEs” value in data set [4] (mild CYP3A inhibitors) stood at 51.1%; in [4] (moderate CYP3A inhibitors), 61.8%; in [4] (not receiving CYP3A inhibitors), 41.5%. In addition, the results for the “patients with serious TRAEs” value in data set [4] (mild CYP3A inhibitors), in data set [4] (moderate CYP3A inhibitors) and in [4] (not receiving CYP3A inhibitors) were 20.7%, 28.7% and 14.4%, respectively. Besides, the “patients with TRAE grade 3 or higher” value in data set [4] (not receiving P-gp inhibitors) was 33.3%; in data set [4] (receiving P-gp inhibitors), 56.8%. The “patients with serious TRAE” value in data set [4] (not receiving P-gp inhibitors) is 10.0%; in data set [4] (receiving P-gp inhibitors), 24.3%. The “difference in exposure, lower in Asian patients” value in [5] is listed as under 11%. Besides, in [5], the “geometric least square mean ratios of Cmax, AUC0–28d and Ctrough lower in Japanese than non-Japanese patients” value was 2.7–11.6%. Moreover, the maximum tolerated dose result in data set [6] (EV-101, 0.5–1.25 mg/kg) is on record as “not identified”. In addition, in data set [6] (EV-101, 1.25-mg/kg dose level), the “confirmed objective response rate [ORR]” value turned out to be 42.9%. In addition, in data set [7], the “median OS” value is on record as 11.0–15.2 months. Moreover, the “ORR (complete and partial responses)” value in data set [8] is listed as 55–64%. Further, the QT prolongation entry in the data set on QTcF interval [9] (EV-102, 1.0 or 1.25 mg/kg) is “No clinically meaningful QT prolongation was observed”. In addition, the “slope estimate, dQTcF vs concentration” value in the data set on QTcF interval [9] (EV-102, 1.0 or 1.25 mg/kg) is 0.539 ms/(μg/mL). For the same compound, in the data set on QTcF interval [9], the Cmax geometric mean is 20100 ng/mL.
`CC[C@H](C)[C@@H]([C@@H](CC(=O)N1CCC[C@H]1[C@H](OC)[C@@H](C)C(=O)N[C@H](C)[C@@H](O)c1ccccc1)OC)N(C)C(=O)[C@@H](NC(=O)[C@@H](NC)C(C)C)C(C)C` [MMAE, monomethyl auristatin E] (H-[NMeV]V[Dil][Dolaproine]-X1): the “Mean Cmax” value in data set [1] (across cycles 1 and 2, enfortumab vedotin 1.25 mg/kg) fell in the range of 2.4 to 3.9 ng/mL. Moreover, in data set [1] (after dosing of enfortumab vedotin 1.25 mg/kg), the “time to peak concentration” value lay in the range of 2 to 3 days. In addition, the “Cmax lower than that of ADC” value in data set [1] (enfortumab vedotin 1.25 mg/kg) is listed as “more than 1000 fold”. The same compound showed an unbound fraction in the data set with plasma proteins [10] of 0.32. In [2], this compound returned a mean clearance of 2.11 L/h. In [11], the “increase in AUC0–28d” value is given as 37% and the “increase in Cmax” value is 31%. Further, in data set [5], the “difference in exposure, lower in Asian patients” value is listed as under 11%; the “geometric least square mean ratios of Cmax, AUC0–28d and Ctrough lower in Japanese than non-Japanese patients” value is listed as 2.7–11.6%. For the same compound, the “mean estimate of maximum unbound MMAE concentration” value with QTcF interval [12] was 0.002 μM and 1.26 ng/mL. Further, the “IC50 estimate relative to mean maximum unbound MMAE concentration” value in [13] (100 μM vs 0.002 μM) is reported as “approximately 50,000 fold”. Moreover, the IC50 in data set [13] (read-out: half maximal inhibitory concentration, concentrations up to 100 μM) is over 100 µM. Further, the “bound to plasma proteins” value with plasma proteins [14] is given as 67.9–82.2%. Also, the “inhibitor of P-gp” value in the data set on P-glycoprotein (P-gp) (setting [17]) is listed as “not an inhibitor”. In the data set on P-glycoprotein (P-gp), the “substrate of P-gp” value is recorded as “substrate”. Besides, the “substrate of BCRP” value in the data set with BCRP was “not a substrate”. In addition, the “inhibitor of MRP2” value in the data set on MRP2 (setting [17]) is reported as “not an inhibitor”. Also, in the data set with MRP2, the “substrate of MRP2” value is listed as “not a substrate”. Further, the “inhibitor of OATP1B1” value with OATP1B1 (setting [17]) is on record as “not an inhibitor”. In addition, the “substrate of OATP1B1” value with OATP1B1 is on record as “not a substrate”. Also, the “inhibitor of OATP1B3” value in the data set with OATP1B3 (setting [17]) is given as “not an inhibitor”. In addition, the “substrate of OATP1B3” value in the data set with OATP1B3 is reported as “not a substrate”. The “inhibitor of OCT2” value in the data set with OCT2 (setting [17]) is listed as “not an inhibitor”. Also, the “substrate of OCT2” value in the data set on OCT2 was “not a substrate”. Moreover, the “inhibitor of OAT1” value in the data set with OAT1 (setting [17]) is reported as “not an inhibitor”. Also, the “substrate of OAT1” value in the data set with OAT1 is “not a substrate”. In addition, the “inhibitor of OAT3” value in the data set with OAT3 (setting [17]) is recorded as “not an inhibitor”. In addition, the “substrate of OAT3” value in the data set with OAT3 is “not a substrate”. Moreover, the “inhibitor of BSEP” value in the data set with BSEP is given as “not an inhibitor”. In the data set with OCT1, the “inhibitor of OCT1” value is listed as “not an inhibitor”. Also, in data set [15], the metabolizing enzyme result is listed as “primarily metabolized by cytochrome P450 (CYP) 3A4”. Besides, in [16], the “share of excreted MMAE that was excreted in feces” value is recorded as “approximately 72%”; the “total MMAE administered excreted in feces and urine” value is listed as “approximately 24%”. For the same compound, the Cmax geometric mean with QTcF interval [9] is recorded as 3.94 ng/mL. The “Predicted dQTcF interval (population mean change in QTcF), mean (SE in table)” value with QTcF interval [9] (at geometric mean Cmax, 1.25 mg/kg) was -3.14 ms. For the same compound, the “inhibitor or inducer of CYP3A” value in the data set with CYP3A was “neither an inhibitor nor an inducer”.
